According to ChEMBL document CHEMBL1153382 (J Med Chem, 2009):
Active and inactive are the calls of the source. The calls are words filed in the database; no cut-off is given here.

Tests used:
[1] = molecular target: T1, 5-hydroxytryptamine receptor 2A (Homo sapiens, UniProt P28223); test: Agonist activity at human 5HT2A receptor expressed in HEK293 cells at 10 uM assessed as calcium flux by FLIPR assay relative to serotonin; assay type: functional, cell-based
[2] = molecular target: T1, 5-hydroxytryptamine receptor 2A; test: Agonist activity at human 5HT2A receptor expressed in HEK293 cells assessed as calcium flux by FLIPR assay; assay type: functional, cell-based
[3] = molecular target: T2, 5-hydroxytryptamine receptor 2B (Homo sapiens, UniProt P41595); test: Agonist activity at human 5HT2B receptor expressed in HEK293 cells assessed as calcium flux by FLIPR assay; assay type: functional, cell-based
[4] = molecular target: T2, 5-hydroxytryptamine receptor 2B; test: Agonist activity at human 5HT2B receptor expressed in HEK293 cells at 10 uM assessed as calcium flux by FLIPR assay relative to serotonin; assay type: functional, cell-based
[5] = molecular target: T3, 5-hydroxytryptamine receptor 2C (Homo sapiens, UniProt P28335); test: (§1) Agonist activity at human 5HT2C receptor expressed in HEK293 cells assessed as calcium flux by FLIPR assay; assay type: functional, cell-based
T3 sequence (P28335 whole entry): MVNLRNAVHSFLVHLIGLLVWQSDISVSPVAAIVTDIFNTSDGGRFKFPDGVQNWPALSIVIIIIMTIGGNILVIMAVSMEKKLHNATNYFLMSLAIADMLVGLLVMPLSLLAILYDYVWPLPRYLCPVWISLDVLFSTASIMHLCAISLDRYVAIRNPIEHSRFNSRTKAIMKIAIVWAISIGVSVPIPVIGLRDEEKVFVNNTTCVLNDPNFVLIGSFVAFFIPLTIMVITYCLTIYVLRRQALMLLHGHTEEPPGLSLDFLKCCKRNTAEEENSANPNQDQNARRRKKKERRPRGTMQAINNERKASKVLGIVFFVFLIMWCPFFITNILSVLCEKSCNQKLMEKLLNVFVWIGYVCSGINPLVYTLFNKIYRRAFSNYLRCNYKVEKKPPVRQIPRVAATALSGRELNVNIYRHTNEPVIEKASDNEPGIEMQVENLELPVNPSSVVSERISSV

[6] = molecular target: T4, 5-hydroxytryptamine receptor 2C (Homo sapiens) (UniProt P28335); test: Agonist activity at human 5HT2C receptor expressed in HEK293 cells at 10 uM assessed as calcium flux by FLIPR assay relative to serotonin; assay type: functional, cell-based
T4 sequence (whole entry): T3 sequence (P28335 whole entry)

Homo sapiens = species: Homo sapiens; test: Selectivity ratio of EC50 for human 5HT2B receptor to EC50 for human 5HT2C receptor
[7] = molecular target: Serotonin 2 receptors; 5-HT2a & 5-HT2c (Homo sapiens) (UniProt P28223+P28335); test: Selectivity ratio of EC50 for human 5HT2A receptor to EC50 for human 5HT2C receptor
[8] = Selectivity ratio of Ki for human 5HT2A receptor to Ki for 5HT2C receptor
[9] = Selectivity ratio of Ki for human 5HT2B receptor to Ki for 5HT2C receptor
[10] = molecular target: T4, 5-hydroxytryptamine receptor 2C (Homo sapiens); test: as §1; assay type: functional, cell-based
[11] = molecular target: T1, 5-hydroxytryptamine receptor 2A; test: Displacement of [3H]ketanserin from human 5HT2A receptor
[12] = molecular target: T2, 5-hydroxytryptamine receptor 2B; test: Displacement of [3H]LSD from human 5HT2B receptor
[13] = molecular target: T3, 5-hydroxytryptamine receptor 2C; test: Displacement of [3H]mesulergine from 5HT2C receptor
[14] = molecular target: Sodium-dependent serotonin transporter (Homo sapiens, UniProt P31645); test: Displacement of [3H]citalopram from SERT
[15] = molecular target: Sodium-dependent noradrenaline transporter (Homo sapiens, UniProt P23975); test: Displacement of [3H]nisoxetine from NET
[16] = molecular target: Sodium-dependent dopamine transporter (Homo sapiens, UniProt Q01959); test: Displacement of [3H]WIN-35428 from DAT
Mus musculus [17] = test: Antidepressant activity in C57BL/6J mouse assessed as decrease in immobility time at 10 mg/kg, ip administered 30 mins prior to testing measured every 1 min for 6 mins by forced swim test relative to control; assay type: functional
In short: (§2)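 Male C57BL/6J mice, 9 weeks old, housed 4 per cage on a 12 h light-dark cycle. Compound given ip in 10% DMSO in saline 30 min before testing. Each mouse was placed alone in a glass cylinder holding 12 cm of water at 23 ± 1 °C. Immobility (floating posture) was scored every 1 min over a 6 min trial and compared with vehicle.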

Mus musculus [18] = test: Antidepressant activity in C57BL/6J mouse assessed as decrease in immobility time at 30 mg/kg, ip administered 30 mins prior to testing measured every 1 min for 6 mins by forced swim test relative to control; assay type: functional; parameters: scale not given: the % may be the effect or the level left; conditions: route intraperitoneal; in short: as §2
Mus musculus [19] = test: Antidepressant activity in C57BL/6J mouse assessed as decrease in immobility time at 60 mg/kg, ip administered 30 mins prior to testing measured every 1 min for 6 mins by forced swim test relative to control; assay type: functional; parameters: scale not given: the % may be the effect or the level left; conditions: route intraperitoneal; in short: as §2

Sequence of Serotonin 2 receptors; 5-HT2a & 5-HT2c (Homo sapiens) (P28223 whole entry, looked up, one chain of several): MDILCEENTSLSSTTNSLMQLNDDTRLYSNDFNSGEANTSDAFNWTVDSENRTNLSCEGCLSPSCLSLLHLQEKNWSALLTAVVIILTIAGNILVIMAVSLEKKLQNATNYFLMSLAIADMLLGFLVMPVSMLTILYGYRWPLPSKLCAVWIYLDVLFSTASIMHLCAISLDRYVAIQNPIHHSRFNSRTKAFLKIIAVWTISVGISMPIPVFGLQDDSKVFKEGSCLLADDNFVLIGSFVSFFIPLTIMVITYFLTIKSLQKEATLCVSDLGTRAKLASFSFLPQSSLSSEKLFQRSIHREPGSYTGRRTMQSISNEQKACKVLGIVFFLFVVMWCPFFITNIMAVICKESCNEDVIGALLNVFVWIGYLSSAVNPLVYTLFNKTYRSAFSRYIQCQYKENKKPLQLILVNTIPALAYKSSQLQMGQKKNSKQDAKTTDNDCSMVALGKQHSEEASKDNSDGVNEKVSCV
T1 sequence (P28223 whole entry): as the sequence (P28223 whole entry, looked up, one chain of several) above
Sequence of Sodium-dependent noradrenaline transporter (P23975 whole entry): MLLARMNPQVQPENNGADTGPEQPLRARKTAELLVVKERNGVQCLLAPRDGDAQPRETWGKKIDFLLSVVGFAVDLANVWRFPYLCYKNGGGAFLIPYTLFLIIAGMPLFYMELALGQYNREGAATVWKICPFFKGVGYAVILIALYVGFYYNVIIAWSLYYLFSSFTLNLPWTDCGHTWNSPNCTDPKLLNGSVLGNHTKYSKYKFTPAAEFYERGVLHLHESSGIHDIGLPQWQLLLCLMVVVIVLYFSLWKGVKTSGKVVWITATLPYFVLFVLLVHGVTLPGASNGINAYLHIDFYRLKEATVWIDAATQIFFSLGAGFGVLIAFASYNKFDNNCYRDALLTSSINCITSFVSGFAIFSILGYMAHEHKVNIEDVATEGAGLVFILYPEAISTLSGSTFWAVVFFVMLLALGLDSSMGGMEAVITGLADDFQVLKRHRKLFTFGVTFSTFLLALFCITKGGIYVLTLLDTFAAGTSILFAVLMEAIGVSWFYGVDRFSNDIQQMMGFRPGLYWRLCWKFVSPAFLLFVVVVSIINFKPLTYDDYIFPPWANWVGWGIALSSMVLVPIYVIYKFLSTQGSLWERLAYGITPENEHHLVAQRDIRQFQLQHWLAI
T2 sequence (P41595 whole entry): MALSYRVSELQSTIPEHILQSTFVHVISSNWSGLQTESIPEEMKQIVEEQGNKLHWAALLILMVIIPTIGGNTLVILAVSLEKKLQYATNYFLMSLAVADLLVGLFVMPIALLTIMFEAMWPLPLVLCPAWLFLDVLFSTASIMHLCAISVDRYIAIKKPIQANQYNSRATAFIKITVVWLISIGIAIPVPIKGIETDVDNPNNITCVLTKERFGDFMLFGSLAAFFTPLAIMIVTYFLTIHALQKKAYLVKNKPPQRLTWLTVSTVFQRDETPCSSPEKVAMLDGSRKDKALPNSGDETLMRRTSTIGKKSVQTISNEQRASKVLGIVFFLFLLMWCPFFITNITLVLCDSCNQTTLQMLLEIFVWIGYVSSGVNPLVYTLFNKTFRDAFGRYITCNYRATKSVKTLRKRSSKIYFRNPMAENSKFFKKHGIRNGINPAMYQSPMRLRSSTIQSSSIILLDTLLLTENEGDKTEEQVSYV
Sequence of Sodium-dependent dopamine transporter (Q01959 whole entry): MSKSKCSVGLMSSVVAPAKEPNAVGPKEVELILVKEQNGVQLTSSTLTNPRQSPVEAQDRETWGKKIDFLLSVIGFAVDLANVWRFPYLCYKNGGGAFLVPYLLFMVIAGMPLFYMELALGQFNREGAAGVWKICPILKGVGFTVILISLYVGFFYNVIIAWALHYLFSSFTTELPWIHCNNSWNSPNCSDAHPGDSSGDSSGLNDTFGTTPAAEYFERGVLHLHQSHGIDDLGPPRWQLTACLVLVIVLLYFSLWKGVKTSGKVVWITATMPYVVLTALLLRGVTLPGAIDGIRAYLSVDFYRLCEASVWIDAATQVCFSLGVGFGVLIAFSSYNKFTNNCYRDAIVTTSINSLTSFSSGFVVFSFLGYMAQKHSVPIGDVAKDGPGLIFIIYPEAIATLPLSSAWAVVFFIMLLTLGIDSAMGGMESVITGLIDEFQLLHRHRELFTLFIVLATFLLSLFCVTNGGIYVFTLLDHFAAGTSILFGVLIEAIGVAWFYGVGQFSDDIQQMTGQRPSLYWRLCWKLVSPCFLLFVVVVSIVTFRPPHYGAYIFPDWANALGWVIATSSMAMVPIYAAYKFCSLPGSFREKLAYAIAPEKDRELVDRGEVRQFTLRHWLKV
Sequence of Sodium-dependent serotonin transporter (P31645 whole entry): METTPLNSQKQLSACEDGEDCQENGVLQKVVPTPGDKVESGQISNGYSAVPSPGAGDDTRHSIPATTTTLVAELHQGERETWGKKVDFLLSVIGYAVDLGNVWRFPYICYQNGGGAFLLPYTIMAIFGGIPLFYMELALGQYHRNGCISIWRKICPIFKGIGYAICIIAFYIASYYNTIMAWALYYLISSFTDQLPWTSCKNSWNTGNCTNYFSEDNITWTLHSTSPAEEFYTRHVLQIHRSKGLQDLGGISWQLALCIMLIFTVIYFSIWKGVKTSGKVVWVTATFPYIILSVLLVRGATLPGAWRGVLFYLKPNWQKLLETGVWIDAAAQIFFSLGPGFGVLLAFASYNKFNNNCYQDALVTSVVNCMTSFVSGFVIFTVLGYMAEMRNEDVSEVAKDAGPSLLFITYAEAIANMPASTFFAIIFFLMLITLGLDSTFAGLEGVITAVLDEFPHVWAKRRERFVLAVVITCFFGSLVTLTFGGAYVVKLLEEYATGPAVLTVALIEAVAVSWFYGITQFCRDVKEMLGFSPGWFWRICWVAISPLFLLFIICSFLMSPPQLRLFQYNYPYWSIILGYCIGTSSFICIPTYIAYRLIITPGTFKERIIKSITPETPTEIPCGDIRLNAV

Compound: NC[C@H]1C[C@@H]1c1ccccc1NC(=O)c1ccccc1 (relative stereo)
- Emax [1]: < 12%
- Activity [2]: inactive
- Activity [3]: inactive
- Emax [4]: < 12%
- EC50 [5]: > 1000 nM
- Emax [6]: 39%

Compound: NC[C@H]1C[C@@H]1c1cccc(-c2cc3ccccc3o2)c1 (relative stereo)
- Emax [1]: < 12%
- Activity [2]: inactive
- Activity [3]: inactive
- Emax [4]: < 12%
- EC50 [5]: > 1000 nM
- Emax [6]: 39%

Compound: NC[C@H]1C[C@@H]1c1ccccc1-c1ccc(F)cc1 (relative stereo)
- Emax [1]: < 12%
- Activity [2]: inactive
- EC50 [3]: > 1000 nM
- Emax [4]: 43%
- EC50 [5]: 301 nM
- Emax [6]: 74%
- Ratio EC50 (Homo sapiens): > 3

Compound: NC[C@H]1C[C@@H]1c1cccc(-c2ccc(Cl)cc2)c1 (relative stereo)
- Emax [1]: < 12%
- Activity [2]: inactive
- Activity [3]: inactive
- Emax [4]: < 12%
- EC50 [5]: 1580 nM
- Emax [6]: 87%

Compound: NC[C@H]1C[C@@H]1c1ccc(C#CCCCCO)cc1 (relative stereo)
- Emax [1]: < 12%
- Activity [2]: inactive
- Activity [3]: inactive
- Emax [4]: < 12%
- EC50 [5]: > 10000 nM
- Emax [6]: 24%

Compound: NC[C@@H]1C[C@H]1c1ccccc1Br (relative stereo) [listing 1 of 2 here]
- Emax [1]: 71%
- Emax [4]: 86%
- Emax [6]: 76%
- Ratio EC50 [7]: 73
- Ratio EC50 (Homo sapiens): 3.7
- Ratio Ki [8]: 5.3
- Ratio Ki [9]: 0.18

Compound: NC[C@H]1C[C@@H]1c1ccc(O)cc1 (relative stereo)
- Emax [1]: < 12%
- Activity [2]: inactive
- Activity [3]: inactive
- Emax [4]: < 12%
- Activity [10]: inactive
- Emax [6]: < 12%

Compound: NC[C@H]1C[C@@H]1c1ccc(-c2ccco2)cc1 (relative stereo)
- Emax [1]: < 12%
- Activity [2]: inactive
- Activity [3]: inactive
- Emax [4]: < 12%
- EC50 [5]: 1200 nM
- Emax [6]: 75%

Compound: NC[C@H]1C[C@@H]1c1ccc(F)cc1Cl (relative stereo)
- Emax [1]: 91%
- Emax [4]: 97%
- Emax [6]: 100%
- Ratio EC50 [7]: 30
- Ratio EC50 (Homo sapiens): 7.3
- Ratio Ki [8]: 1.2
- Ratio Ki [9]: 0.08

Compound: c1ccc(CN[C@H]2C[C@@H]2c2ccccc2)cc1 (racemic)
- Emax [1]: < 12%
- Activity [2]: inactive
- Activity [3]: inactive
- Emax [4]: -1%
- Activity [10]: inactive
- Emax [6]: < 12%

Compound: NC[C@H]1C[C@@H]1c1ccccc1-c1cc2ccccc2o1 (relative stereo)
- Emax [1]: < 12%
- Activity [2]: inactive
- EC50 [3]: > 1000 nM
- Emax [4]: 10%
- EC50 [5]: 1960 nM
- Emax [6]: 66%
- Ratio EC50 (Homo sapiens): > 1

Compound: CC(C)(O)C#Cc1cccc([C@H]2C[C@@H]2CN)c1 (relative stereo)
- Emax [1]: < 12%
- Activity [2]: inactive
- Activity [3]: inactive
- Emax [4]: < 12%
- EC50 [5]: > 5000 nM
- Emax [6]: 62%

Compound: NC[C@@H]1C[C@H]1c1ccccc1Br (relative stereo) [listing 2 of 2 here]
- EC50 [2]: 94 nM
- EC50 [3]: 4.8 nM
- EC50 [5]: 1.3 nM
- Ki [11]: 655 nM
- Ki [12]: 22 nM
- Ki [13]: 124 nM
- Ki [14]: 2720 nM
- Ki [15]: 2730 nM
- Ki [16]: > 10000 nM

Compound: NC[C@H]1C[C@@H]1c1cccc(C#CCCCCO)c1 (relative stereo)
- Emax [1]: < 12%
- Activity [2]: inactive
- EC50 [3]: 1740 nM
- Emax [4]: 17%
- EC50 [5]: 332 nM
- Emax [6]: 79%
- Ratio EC50 [7]: > 30
- Ratio EC50 (Homo sapiens): > 1

Compound: NC[C@H]1C[C@@H]1c1ccccc1C#CCCCCO (relative stereo)
- Emax [1]: < 12%
- Activity [2]: inactive
- EC50 [3]: 204 nM
- Emax [4]: 84%
- EC50 [5]: 232 nM
- Emax [6]: 88%
- Ratio EC50 [7]: > 43
- Ratio EC50 (Homo sapiens): 0.88

Compound: C[C@H]1CNCCc2ccc(Cl)cc21 [LORCASERIN]
- Emax [1]: 26%
- Emax [6]: 124%
- Ki [15]: > 10000 nM
- Ki [16]: > 10000 nM

Compound: CN[C@H]1C[C@@H]1c1ccccc1 (racemic)
- Emax [1]: < 12%
- Activity [2]: inactive
- Activity [3]: inactive
- Emax [4]: 6%
- Activity [10]: inactive
- Emax [6]: < 12%

Compound: NC[C@H]1C[C@@H]1c1ccc(F)cc1 (relative stereo)
- Emax [1]: 67%
- Emax [4]: 89%
- Emax [6]: 93%
- Ratio EC50 [7]: 47
- Ratio EC50 (Homo sapiens): 1.9
- Ratio Ki [8]: 11.5
- Ratio Ki [9]: 0.37

Compound: N[C@@H]1C[C@H]1c1ccccc1.N[C@H]1C[C@@H]1c1ccccc1 (racemic) [TRANYLCYPROMINE]
- Emax [1]: < 12%
- Activity [2]: inactive
- EC50 [3]: > 5000 nM
- Emax [4]: 29%
- EC50 [5]: 2700 nM
- Emax [6]: 109%

Compound: CN[C@H]1CC[C@@H](c2ccc(Cl)c(Cl)c2)c2ccccc21
- Activity (Mus musculus [17]): Active

Compound: CC(=O)Nc1ccccc1[C@H]1C[C@@H]1CN (relative stereo)
- Emax [1]: < 12%
- Activity [2]: inactive
- Activity [3]: inactive
- Emax [4]: < 12%
- EC50 [5]: > 1000 nM
- Emax [6]: 30%

Compound: Cc1cccc([C@H]2C[C@@H]2CN)c1.Cl (relative stereo)
- Emax [1]: 86%
- Emax [4]: 93%
- Emax [6]: 95%
- Ratio EC50 [7]: 123
- Ratio EC50 (Homo sapiens): 14
- Ratio Ki [8]: 6.9
- Ratio Ki [9]: 0.32
- Activity (Mus musculus [17]; route intraperitoneal): 28%
- Activity (Mus musculus [18]): 38%
- Activity (Mus musculus [19]): 38%

Compound: C#Cc1cccc([C@H]2C[C@@H]2CN)c1 (relative stereo)
- Emax [1]: 42%
- EC50 [2]: > 10000 nM
- EC50 [3]: 185 nM
- Emax [4]: 84%
- EC50 [5]: 136 nM
- Emax [6]: 91%
- Ratio EC50 (Homo sapiens): 1.4

Compound: NC[C@H]1C[C@@H]1c1cccc(NCc2ccccc2)c1 (relative stereo)
- Emax [1]: < 12%
- Activity [2]: inactive
- Activity [3]: inactive
- Emax [4]: < 12%
- EC50 [5]: 1180 nM
- Emax [6]: 77%

Compound: N#Cc1ccc(-c2cccc([C@H]3C[C@@H]3CN)c2)cc1 (relative stereo)
- Emax [1]: < 12%
- Activity [2]: inactive
- Activity [3]: inactive
- Emax [4]: < 12%
- EC50 [5]: > 1000 nM
- Emax [6]: 41%

Compound: CN(C)[C@H]1C[C@@H]1c1ccccc1 (racemic)
- Emax [1]: < 12%
- Activity [2]: inactive
- Activity [3]: inactive
- Emax [4]: -2%
- Activity [10]: inactive
- Emax [6]: < 12%

Compound: NC[C@H]1C[C@@H]1c1cccc(NC(=O)c2ccccc2)c1 (relative stereo)
- Emax [1]: < 12%
- Activity [2]: inactive
- Activity [3]: inactive
- Emax [4]: < 12%
- EC50 [5]: > 1000 nM
- Emax [6]: 26%

Compound: NC[C@H]1C[C@@H]1c1ccccc1
- Emax [1]: 79%
- EC50 [2]: 1400 nM
- EC50 [3]: 37 nM
- Emax [4]: 111%
- EC50 [5]: 5.2 nM
- Emax [6]: 108%
- Ratio EC50 [7]: 268
- Ratio EC50 (Homo sapiens): 7.2

Compound: NC[C@H]1C[C@@H]1c1ccccc1Br
- Emax [1]: 76%
- EC50 [2]: 67 nM
- EC50 [3]: 13 nM
- Emax [4]: 102%
- EC50 [5]: 0.78 nM
- Emax [6]: 116%
- Ratio EC50 [7]: 86
- Ratio EC50 (Homo sapiens): 17
- Ki [11]: 246 nM
- Ki [12]: 16 nM
- Ki [13]: 66 nM
- Ki [14]: 3820 nM
- Ki [15]: 3400 nM
- Ki [16]: 2110 nM
- Ratio Ki [8]: 3.7
- Ratio Ki [9]: 0.24

Compound: CC(=O)Nc1cccc([C@H]2C[C@@H]2CN)c1 (relative stereo)
- Emax [1]: < 12%
- Activity [2]: inactive
- Activity [3]: inactive
- Emax [4]: < 12%
- EC50 [5]: > 1000 nM
- Emax [6]: 39%
